Laboratory results published in ChEMBL document CHEMBL4266056, “Discovery and Pharmacology of a Novel Somatostatin Subtype 5 (SSTR5) Antagonist: Synergy with DPP-4 Inhibition” (ACS Med Chem Lett, 2018).
The source made the active and inactive calls. No cut-off for these calls is given here.

Columns and labels:
[1] = target: Potassium voltage-gated channel subfamily E member 1 (Homo sapiens, UniProt P15382); assay: Inhibition of IKs (unknown origin)
[2] = test system: Pancreatic islet; assay: Induction of glucose-dependent insulin secretion in human pancreatic islets at 0.5 to 5 uM preincubated for 30 mins with 2 mM glucose followed by compound addition measured after 60 mins by ELISA; assay type: functional, cell-based
In short: (§1)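 Isolated pancreatic islets from non-diabetic human donors were incubated with compound at 0.5 or 5 µM in 2 mM (G2) or 16 mM (G16) glucose. Insulin secretion was measured against a DMSO control, with P<0.05 significance.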

[3] = test system: Mus musculus; assay: Antidiabetic activity in HFD fed C57BL/6N mouse assessed as increase in circulating active GLP-1 levels at 10 mg/kg, po pretreated for 60 mins measured 5 mins post glucose challenge by OGTT; assay type: functional, organism-based
In short: (§2)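 The SSTR5 antagonist was given orally at 10 mg/kg, alone or combined with des-fluoro sitagliptin at 10 mg/kg, ahead of an oral glucose challenge. Blood was sampled 5 min after glucose for circulating total GLP-1, active GLP-1[7-36] amide and plasma insulin.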

[4] = Solubility of the compound in 10% tween formulation; assay type: physicochemical
[5] = target: Somatostatin receptor type 3 (Homo sapiens, UniProt P32745); assay: Antagonist activity at human SSTR3 expressed in CHO-K1 cell membranes; assay type: functional, cell-based
In short: (§3)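 Counter-screen by filtration membrane binding: competitive displacement of radiolabeled SST-28 from cell membranes expressing human SSTR1, SSTR2, SSTR3 or SSTR4. The IC50 is the mean of at least duplicate experiments within a maximal threefold range.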

[6] = Fraction unbound in rhesus monkey plasma at 0.1 uM using [3H]-labeled compound; assay type: ADME, cell-free, Macaca mulatta
[7] = Unbound plasma concentration in C57BL/6N mouse plasma at 0.3 mg/kg, po measured at 3 hrs; assay type: ADME, organism-based; details: in vivo
[8] = Unbound plasma concentration in C57BL/6N mouse plasma at 1 mg/kg, po measured at 3 hrs; assay type: ADME, organism-based; details: in vivo
[9] = target: Voltage-gated inwardly rectifying potassium channel KCNH2 (Homo sapiens, UniProt Q12809); assay: Inhibition of MK-499 binding to human ERG
[10] = target: Cytochrome P450 2C9 (Homo sapiens, UniProt P11712); assay: Inhibition of human CYP2C9; assay type: ADME
[11] = Clearance in rat at 1 mg/kg, iv or 2 mg/kg, po; assay type: ADME, organism-based; details: in vivo
In short: (§4)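 Rat pharmacokinetics after separate intravenous (1 mg/kg) and oral (2 mg/kg) dosing. Clearance is reported in mL/kg/min and half-life in hours. Oral bioavailability is given as F (%).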

[12] = test system: Mus musculus; assay: Antidiabetic activity in HFD fed C57BL/6N mouse assessed as increase in circulating total GLP-1 levels at 10 mg/kg, po pretreated for 60 mins measured 5 mins post glucose challenge by OGTT; assay type: functional, organism-based; in short: as §2
[13] = Aqueous solubility of the compound in neutral solution; assay type: physicochemical
[14] = Fraction unbound in rat plasma at 0.1 uM using [3H]-labeled compound; assay type: ADME, cell-free
[15] = Half life in rat at 1 mg/kg, iv or 2 mg/kg, po; assay type: ADME, organism-based; details: in vivo; in short: as §4
[16] = test system: Pancreatic islet; assay: Induction of glucose-dependent insulin secretion in human pancreatic islets at 0.5 and 5 uM preincubated for 30 mins with glucose followed by compound addition measured after 60 mins by ELISA
[17] = Unbound plasma concentration in C57BL/6N mouse plasma at 3 mg/kg, po measured at 3 hrs; assay type: ADME, organism-based; details: in vivo
[18] = test system: Pancreatic islet; assay: Induction of glucose-dependent insulin secretion in human pancreatic islets at 0.5 to 5 uM preincubated for 30 mins with 16 mM glucose followed by compound addition measured after 60 mins by ELISA; assay type: functional, cell-based; in short: as §1
[19] = target: Somatostatin receptor type 4 (Homo sapiens, UniProt P31391); assay: Antagonist activity at human SSTR4 expressed in CHO-K1 cell membranes; assay type: functional, cell-based; in short: as §3
[20] = Unbound plasma concentration in C57BL/6N mouse plasma at 0.1 mg/kg, po measured at 3 hrs; assay type: ADME, organism-based; details: in vivo
[21] = Oral bioavailability in rhesus monkey at 1 mg/kg; assay type: ADME, organism-based, Macaca mulatta; details: in vivo
[22] = target: Sodium channel protein type 5 subunit alpha (Homo sapiens, UniProt Q14524); assay: Inhibition of Nav1.5 (unknown origin)
[23] = target: Somatostatin receptor type 2 (Homo sapiens, UniProt P30874); assay: Antagonist activity at human SSTR2 expressed in CHO-K1 cell membranes; assay type: functional, cell-based; in short: as §3
[24] = test system: Mus musculus; assay: Antidiabetic activity in HFD fed C57BL/6N mouse assessed as decrease in blood glucose AUC administered as single oral dose pretreated for 60 mins followed by glucose challenge measured after 120 mins by OGTT; details: read-out: MED
[25] = Unbound plasma concentration in C57BL/6N mouse plasma at 0.03 mg/kg, po measured at 3 hrs; assay type: ADME, organism-based; details: in vivo
[26] = test system: Mus musculus; assay: Antidiabetic activity in HFD fed C57BL/6N mouse assessed as decrease in blood glucose AUC at 0.03 mg/kg administered as single oral dose pretreated for 60 mins followed by glucose challenge measured after 120 mins by OGTT; assay type: functional; parameters: scale not given: the % may be the effect or the level left
In short: (§5)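 Oral dose titration (0.03-3 mg/kg) in HFD-fed mice, n=8. Dosing was followed by an oral glucose tolerance test. Net blood glucose AUC was expressed as % reduction versus vehicle, with P values versus vehicle.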

[27] = test system: Mus musculus; assay: Antidiabetic activity in HFD fed C57BL/6N mouse assessed as decrease in blood glucose AUC at 1 mg/kg administered as single oral dose pretreated for 60 mins followed by glucose challenge measured after 120 mins by OGTT; assay type: functional; parameters: scale not given: the % may be the effect or the level left; in short: as §5
[28] = Volume of distribution in rat at 1 mg/kg, iv or 2 mg/kg, po; assay type: ADME, organism-based; details: in vivo
[29] = test system: Mus musculus; assay: Antidiabetic activity in HFD fed C57BL/6N mouse assessed as decrease in blood glucose AUC at 0.1 mg/kg administered as single oral dose pretreated for 60 mins followed by glucose challenge measured after 120 mins by OGTT; assay type: functional; parameters: scale not given: the % may be the effect or the level left; in short: as §5
[30] = Oral bioavailability in rat at 2 mg/kg; assay type: ADME, organism-based; details: in vivo; in short: as §4
[31] = Fraction unbound in human plasma at 0.1 uM using [3H]-labeled compound; assay type: ADME, cell-free
[32] = target: Cytochrome P450 3A4 (Homo sapiens, UniProt P08684); assay: Inhibition of human CYP3A4; assay type: ADME
[33] = target: T1, Prostaglandin D2 receptor (Homo sapiens, UniProt Q13258); assay: Inhibition of prostanoid DP receptor (unknown origin)
T1 sequence (Q13258 whole entry): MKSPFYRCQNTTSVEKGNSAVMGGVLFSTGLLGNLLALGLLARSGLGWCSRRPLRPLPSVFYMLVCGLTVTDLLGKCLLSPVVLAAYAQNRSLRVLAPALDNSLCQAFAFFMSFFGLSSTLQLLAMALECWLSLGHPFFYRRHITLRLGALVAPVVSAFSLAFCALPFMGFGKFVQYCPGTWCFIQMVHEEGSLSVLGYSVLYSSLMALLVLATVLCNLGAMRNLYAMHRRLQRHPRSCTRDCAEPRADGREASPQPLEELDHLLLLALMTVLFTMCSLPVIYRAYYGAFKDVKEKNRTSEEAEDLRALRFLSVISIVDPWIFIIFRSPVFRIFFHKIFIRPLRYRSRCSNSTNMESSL

[34] = Oral bioavailability in dog at 1 mg/kg; assay type: ADME, organism-based, Canis lupus familiaris; details: in vivo
[35] = Volume of distribution in rhesus monkey at […], iv or 1 mg/kg, po; assay type: ADME, organism-based, Macaca mulatta; details: in vivo

Chain of Somatostatin receptor type 4 (P31391 whole entry): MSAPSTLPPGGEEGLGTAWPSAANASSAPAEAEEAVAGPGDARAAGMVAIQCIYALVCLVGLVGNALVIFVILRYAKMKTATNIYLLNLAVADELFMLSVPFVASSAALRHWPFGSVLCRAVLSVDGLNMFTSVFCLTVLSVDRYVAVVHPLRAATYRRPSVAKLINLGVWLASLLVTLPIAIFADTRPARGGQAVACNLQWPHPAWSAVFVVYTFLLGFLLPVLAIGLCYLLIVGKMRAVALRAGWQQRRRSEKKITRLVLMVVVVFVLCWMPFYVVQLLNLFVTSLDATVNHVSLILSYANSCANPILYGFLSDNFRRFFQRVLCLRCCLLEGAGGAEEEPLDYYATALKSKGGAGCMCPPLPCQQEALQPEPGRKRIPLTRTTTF
Chain of Sodium channel protein type 5 subunit alpha (Q14524 whole entry): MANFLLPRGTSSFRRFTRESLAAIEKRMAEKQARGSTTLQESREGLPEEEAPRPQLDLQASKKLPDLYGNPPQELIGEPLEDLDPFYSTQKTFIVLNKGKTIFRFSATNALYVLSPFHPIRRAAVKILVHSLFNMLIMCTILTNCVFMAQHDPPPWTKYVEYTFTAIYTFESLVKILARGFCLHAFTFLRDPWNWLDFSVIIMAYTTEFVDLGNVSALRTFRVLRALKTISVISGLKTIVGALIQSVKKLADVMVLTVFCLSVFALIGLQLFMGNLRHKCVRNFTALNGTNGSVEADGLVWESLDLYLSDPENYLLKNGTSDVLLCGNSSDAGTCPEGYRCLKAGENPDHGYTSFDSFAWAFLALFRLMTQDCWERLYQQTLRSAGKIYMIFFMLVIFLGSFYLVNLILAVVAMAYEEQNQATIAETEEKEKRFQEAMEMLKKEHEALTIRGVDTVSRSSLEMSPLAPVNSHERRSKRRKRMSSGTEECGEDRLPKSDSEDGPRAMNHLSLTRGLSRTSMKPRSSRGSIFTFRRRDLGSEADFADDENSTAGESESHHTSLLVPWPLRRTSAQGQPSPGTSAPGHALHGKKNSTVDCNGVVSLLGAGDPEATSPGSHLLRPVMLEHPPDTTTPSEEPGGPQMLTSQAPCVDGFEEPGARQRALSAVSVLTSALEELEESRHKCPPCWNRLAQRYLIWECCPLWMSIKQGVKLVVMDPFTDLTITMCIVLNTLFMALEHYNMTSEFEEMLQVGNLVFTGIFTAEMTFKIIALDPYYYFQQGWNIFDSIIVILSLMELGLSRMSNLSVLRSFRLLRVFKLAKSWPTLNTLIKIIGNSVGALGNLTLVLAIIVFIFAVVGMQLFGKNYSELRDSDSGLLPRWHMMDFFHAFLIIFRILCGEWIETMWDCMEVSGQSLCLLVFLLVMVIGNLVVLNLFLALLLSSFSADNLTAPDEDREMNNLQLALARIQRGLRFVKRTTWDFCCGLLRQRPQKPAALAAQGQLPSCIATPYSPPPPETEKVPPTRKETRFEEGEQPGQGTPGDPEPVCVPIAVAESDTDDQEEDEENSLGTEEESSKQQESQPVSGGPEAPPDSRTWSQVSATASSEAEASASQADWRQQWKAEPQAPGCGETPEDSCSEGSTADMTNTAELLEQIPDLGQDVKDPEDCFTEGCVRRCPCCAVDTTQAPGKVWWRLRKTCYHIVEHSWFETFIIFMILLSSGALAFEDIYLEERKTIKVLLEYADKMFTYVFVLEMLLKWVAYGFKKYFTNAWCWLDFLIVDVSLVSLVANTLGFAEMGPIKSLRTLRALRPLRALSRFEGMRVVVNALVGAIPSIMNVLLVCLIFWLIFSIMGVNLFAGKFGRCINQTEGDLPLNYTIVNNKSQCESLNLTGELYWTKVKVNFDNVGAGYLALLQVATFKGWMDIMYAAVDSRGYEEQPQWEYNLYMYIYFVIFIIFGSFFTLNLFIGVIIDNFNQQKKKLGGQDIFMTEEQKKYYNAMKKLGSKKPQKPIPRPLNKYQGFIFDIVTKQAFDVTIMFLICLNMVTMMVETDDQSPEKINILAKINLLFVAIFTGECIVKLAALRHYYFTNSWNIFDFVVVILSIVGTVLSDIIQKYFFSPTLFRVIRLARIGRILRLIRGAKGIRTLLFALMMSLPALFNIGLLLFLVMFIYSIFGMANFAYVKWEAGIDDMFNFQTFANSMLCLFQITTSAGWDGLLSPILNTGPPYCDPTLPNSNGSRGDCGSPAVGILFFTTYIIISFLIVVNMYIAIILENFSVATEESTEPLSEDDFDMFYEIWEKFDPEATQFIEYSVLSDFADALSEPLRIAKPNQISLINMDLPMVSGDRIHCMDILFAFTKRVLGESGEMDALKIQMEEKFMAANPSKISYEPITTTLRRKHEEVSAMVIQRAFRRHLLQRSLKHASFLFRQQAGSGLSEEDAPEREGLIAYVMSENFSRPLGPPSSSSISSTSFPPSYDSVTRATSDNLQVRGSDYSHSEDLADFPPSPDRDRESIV
Chain of Cytochrome P450 3A4 (P08684 whole entry): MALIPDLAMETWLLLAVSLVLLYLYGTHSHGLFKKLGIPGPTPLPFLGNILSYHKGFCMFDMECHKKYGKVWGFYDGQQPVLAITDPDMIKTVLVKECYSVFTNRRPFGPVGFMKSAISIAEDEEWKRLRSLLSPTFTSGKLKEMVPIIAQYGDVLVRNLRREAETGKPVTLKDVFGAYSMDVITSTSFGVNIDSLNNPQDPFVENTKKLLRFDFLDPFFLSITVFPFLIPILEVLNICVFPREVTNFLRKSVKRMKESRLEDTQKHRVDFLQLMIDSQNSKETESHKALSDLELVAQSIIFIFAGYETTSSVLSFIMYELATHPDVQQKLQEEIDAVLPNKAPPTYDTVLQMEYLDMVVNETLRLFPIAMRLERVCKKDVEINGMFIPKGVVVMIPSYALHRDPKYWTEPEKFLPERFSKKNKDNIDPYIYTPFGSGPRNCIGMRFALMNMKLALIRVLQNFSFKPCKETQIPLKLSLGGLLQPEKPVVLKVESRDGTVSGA
Chain of Somatostatin receptor type 2 (P30874 whole entry): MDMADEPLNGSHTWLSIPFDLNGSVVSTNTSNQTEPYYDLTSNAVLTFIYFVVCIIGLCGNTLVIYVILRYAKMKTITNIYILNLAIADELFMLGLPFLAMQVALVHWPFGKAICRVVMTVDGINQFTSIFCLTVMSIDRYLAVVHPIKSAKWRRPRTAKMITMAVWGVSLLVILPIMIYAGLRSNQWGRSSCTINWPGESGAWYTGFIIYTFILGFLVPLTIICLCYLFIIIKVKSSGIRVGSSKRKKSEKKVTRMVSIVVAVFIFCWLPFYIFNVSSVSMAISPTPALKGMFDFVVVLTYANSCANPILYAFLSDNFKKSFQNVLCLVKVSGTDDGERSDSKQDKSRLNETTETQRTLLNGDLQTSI
Chain of Somatostatin receptor type 3 (P32745 whole entry): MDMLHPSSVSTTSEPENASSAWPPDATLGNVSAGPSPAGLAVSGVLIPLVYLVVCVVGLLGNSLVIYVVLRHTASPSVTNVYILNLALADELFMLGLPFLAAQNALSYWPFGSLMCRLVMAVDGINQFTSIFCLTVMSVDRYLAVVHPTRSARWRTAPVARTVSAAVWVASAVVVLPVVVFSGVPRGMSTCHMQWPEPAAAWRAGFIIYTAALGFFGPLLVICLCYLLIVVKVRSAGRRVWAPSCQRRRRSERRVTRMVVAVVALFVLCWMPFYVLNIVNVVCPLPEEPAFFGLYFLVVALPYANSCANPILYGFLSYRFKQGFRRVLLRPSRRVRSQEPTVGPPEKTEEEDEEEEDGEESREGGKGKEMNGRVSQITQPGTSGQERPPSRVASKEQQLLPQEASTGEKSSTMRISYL
Chain of Cytochrome P450 2C9 (P11712 whole entry): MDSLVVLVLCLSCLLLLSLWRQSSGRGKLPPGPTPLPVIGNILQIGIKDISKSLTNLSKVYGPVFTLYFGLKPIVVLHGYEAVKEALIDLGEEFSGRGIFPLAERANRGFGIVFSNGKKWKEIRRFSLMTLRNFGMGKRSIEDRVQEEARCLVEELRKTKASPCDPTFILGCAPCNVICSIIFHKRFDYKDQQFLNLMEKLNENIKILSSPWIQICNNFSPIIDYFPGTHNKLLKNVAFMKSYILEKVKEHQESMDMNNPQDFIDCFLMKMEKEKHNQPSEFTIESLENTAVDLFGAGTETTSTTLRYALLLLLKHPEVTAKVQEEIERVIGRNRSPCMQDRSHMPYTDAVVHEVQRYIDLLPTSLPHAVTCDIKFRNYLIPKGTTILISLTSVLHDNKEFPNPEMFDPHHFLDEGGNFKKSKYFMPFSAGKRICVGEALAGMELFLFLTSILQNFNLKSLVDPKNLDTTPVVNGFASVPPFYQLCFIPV

- IC50 [1]: > 15 µM
- solubility [4]: 5300 µg/mL
- IC50 [5]: > 10 µM
- Fu [6]: 5.4%
- Cp(f) [7]: 1.6 nM
- Cp(f) [8]: 6 nM
- IC50 [10]: > 50 µM
- clearance [11]: 15.2 mL/min/kg
- solubility [13]: 300 µg/mL
- Fu [14]: 5.7%
- half-life [15]: 1.9 h
- Cp(f) [17]: 16.1 nM
- IC50 [19]: > 10 µM
- Cp(f) [20]: 0.5 nM
- bioavailability [21]: 40%
- IC50 [23]: > 10 µM
- Cp(f) [25]: 0.2 nM
- Vd [28]: 2.38 L/kg
- bioavailability [30]: 41%
- Fu [31]: 2.2%
- IC50 [32]: > 50 µM
- IC50 [33]: 3 µM
- bioavailability [34]: 72%
- Vd [35]: 1.39 L/kg
Compound: CCOc1cc(CN2CCC3(CC2)CC(=O)N(c2ccc(C(=O)O)cc2)C3)cc(OCC)c1-c1ccc(F)cc1.O=C(O)C(F)(F)F
- Activity [2]: inactive
- Activity [3]: Active
- IC50 [9]: 45 µM
- Activity [12]: Active
- Activity [16]: Active
- Activity [18]: Active
- IC50 [22]: > 15 µM
- minimal effective dose [24]: 0.1 mg/kg
- Activity [26]: 23%
- Activity [27]: 74%
- Activity [29]: 58%
